Key:
Type in all cases: functional, cell-based
[1] = Cytotoxicity against human MCF7/ADR cells after 48 hrs by MTT assay; settings: NCI/ADR-RES
Summary of the method: (§1)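 Cells grown in RPMI-1640 or DMEM with 10% FBS, 5% CO2, 37 °C. Adherent cells seeded and allowed 12 h to attach before compound addition; suspension cells seeded just before addition; initial density 1 × 10^5 cells/mL. Compound at 0.1, 1, 10, 100, 500 µM, triplicate, 48 h; doxorubicin positive control. Viability by MTT; IC50 by Reed and Muench method.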

MCF7 = test: Cytotoxicity against human MCF7 cells after 48 hrs by MTT assay; settings: MCF7, 48 h; summary of the method: as §1
[2] = Cytotoxicity against human KB/VCR cells after 48 hrs by MTT assay; summary of the method: as §1
KB = test: Cytotoxicity against human KB cells after 48 hrs by MTT assay; summary of the method: as §1
SMMC-7721 = test: Cytotoxicity against human SMMC7721 cells after 48 hrs by MTT assay; settings: SMMC-7721, 48 h; summary of the method: as §1
K562 = test: Cytotoxicity against human K562 cells after 48 hrs by MTT assay; settings: K562, 48 h; summary of the method: as §1

For CC(=O)O[C@@H]1CC[C@]2(C)[C@H]3CC[C@@H]4[C@@H]([C@@](C)(O)CCCC(C)(C)OO)CC[C@@]4(C)[C@]3(C)CC[C@H]2C1(C)C [AGLAIABBREVIATIN F], the IC50 [1] was 5.5 µM, the IC50 (MCF7) was > 10 µM and the IC50 [2] was 0.31 µM. The IC50 (KB) was 0.6 µM, the IC50 (SMMC-7721) was 1.4 µM and the IC50 (K562) was 0.46 µM.
For CC(=O)O[C@@H]1CC[C@]2(C)[C@H]3CC[C@@H]4[C@@H]([C@]5(C)C=CC(=O)O5)CC[C@@]4(C)[C@]3(C)CC[C@H]2C1(C)C [AGLAIABBREVIATIN B], the IC50 [1] was > 10 µM, the IC50 (MCF7) was > 10 µM and the IC50 [2] was > 10 µM. For the same compound, the IC50 (KB) was > 10 µM, the IC50 (SMMC-7721) was > 10 µM and the IC50 (K562) was > 10 µM.
In the case of C=C(C/C=C/C(C)(C)O)[C@H]1CC[C@]2(C)[C@@H]1CC[C@@H]1[C@@]3(C)CCC(=O)C(C)(C)[C@@H]3CC[C@]12C [AGLAIABBREVIATIN E], the IC50 [1] is reported as > 10 µM, the IC50 (MCF7) is reported as > 10 µM and the IC50 [2] is reported as 0.83 µM. For the same compound, the IC50 (KB) was 2.7 µM, the IC50 (SMMC-7721) was 4.2 µM and the IC50 (K562) was 1.8 µM.
For CC(=O)[C@H]1CC[C@]2(C)[C@@H]1CC[C@@H]1[C@@]3(C)CC[C@@H](O)C(C)(C)[C@@H]3CC[C@]12C [AGLAIABBREVIATIN C], the IC50 [1] was > 10 µM, the IC50 (MCF7) was > 10 µM and the IC50 [2] was 1.1 µM. The IC50 (KB) was > 10 µM, the IC50 (SMMC-7721) was > 10 µM and the IC50 (K562) was > 10 µM.
With CC1(C)C=CC[C@@](C)([C@H]2CC[C@]3(C)[C@@H]2CC[C@@H]2[C@@]4(C)CCC(=O)C(C)(C)[C@@H]4CC[C@]23C)O1 [AGLAIABBREVIATIN D] the IC50 [1] was > 10 µM, the IC50 (MCF7) was > 10 µM and the IC50 [2] was 0.96 µM. For the same compound, the IC50 (KB) was 1.2 µM, the IC50 (SMMC-7721) was 2.1 µM and the IC50 (K562) was 1.2 µM.
With COc1cccc2c1C(=O)c1c(O)c3c(c(O)c1C2=O)C[C@@](O)(C(=O)CO)C[C@@H]3O[C@H]1C[C@H](N)[C@H](O)[C@H](C)O1 [DOXORUBICIN] the IC50 [1] was > 10 µM, the IC50 (MCF7) was 0.54 µM and the IC50 [2] was 0.45 µM. For the same compound, the IC50 (KB) was 0.012 µM, the IC50 (SMMC-7721) was 0.37 µM and the IC50 (K562) was 0.17 µM.
For CC1(C)C(=O)CC[C@]2(C)[C@H]3CC[C@@H]4[C@@H]([C@]5(C)C=CC(=O)O5)CC[C@@]4(C)[C@]3(C)CC[C@@H]12 [AGLAIABBREVIATIN A], the IC50 [1] was > 10 µM, the IC50 (MCF7) was > 10 µM and the IC50 [2] was > 10 µM. The IC50 (KB) was > 10 µM, the IC50 (SMMC-7721) was > 10 µM and the IC50 (K562) was > 10 µM.
